Results taken from ChEMBL document CHEMBL4610092, “Cytotoxic Nitrogenated Azaphilones from the Deep-Sea-Derived Fungus Chaetomium globosum MP4-S01-7” (J Nat Prod, 2020).

Assays:
MGC-803 [1] = assay: Induction of apoptosis in human MGC803 cells assessed as viable cells at 1 uM measured after 48 hrs FITC-A/PE-A staining based flow cytometry (reference value: 94.89 to 96.41%); format: functional; conditions: MGC-803, 48 h, read-out: Activity
AGS [2] = assay: Induction of apoptosis in human AGS cells assessed as viable cells at 5 uM measured after 48 hrs FITC-A/PE-A staining based flow cytometry (reference value: 92.05 to 93.85%); format: functional; conditions: read-out: Activity
MGC-803 [3] = assay: Induction of apoptosis in human MGC803 cells assessed as necrotic cells at 0.2 uM measured after 48 hrs FITC-A/PE-A staining based flow cytometry (reference value: 0.9 to 2.18%); format: functional
MGC-803 [4] = assay: Induction of apoptosis in human MGC803 cells assessed as viable cells at 0.2 uM measured after 48 hrs FITC-A/PE-A staining based flow cytometry (reference value: 94.89 to 96.41%); format: functional; conditions: MGC-803, 48 h, read-out: Activity
AGS [5] = assay: Cytotoxicity against human AGS cells assessed as reduction in cell viability measured after 72 hrs by CCK8 assay; format: functional, cell-based
Outline: (§1)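 MGC803 or AGS cells (RPMI 1640, 10% FBS, 5% CO₂, 37 °C) plated at 3 × 10³ per well overnight, then exposed to 0.1–10 μM for 72 h. Viability was read by CCK8 absorbance at 450 nm, and IC₅₀ was calculated from the concentration series.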

MGC-803 [6] = assay: Induction of apoptosis in human MGC803 cells assessed as late apoptotic cells at 5 uM measured after 48 hrs FITC-A/PE-A staining based flow cytometry (reference value: 0.67 to 0.82%); format: functional
MGC-803 [7] = assay: Induction of apoptosis in human MGC803 cells assessed as viable cells at 0.5 uM measured after 48 hrs FITC-A/PE-A staining based flow cytometry (reference value: 94.89 to 96.41%); format: functional; conditions: MGC-803, 48 h, read-out: Activity
MGC-803 [8] = assay: Induction of apoptosis in human MGC803 cells assessed as late apoptotic cells at 1 uM measured after 48 hrs FITC-A/PE-A staining based flow cytometry (reference value: 0.67 to 0.82%); format: functional
AGS [9] = assay: Induction of apoptosis in human AGS cells measured after 48 hrs FITC-A/PE-A staining based flow cytometry; format: functional, cell-based
MGC-803 [10] = assay: Induction of apoptosis in human MGC803 cells assessed as early apoptotic cells at 0.2 uM measured after 48 hrs FITC-A/PE-A staining based flow cytometry (reference value: 0.59 to 3.54%); format: functional
AGS [11] = assay: Induction of apoptosis in human AGS cells assessed as late apoptotic cells at 1 uM measured after 48 hrs FITC-A/PE-A staining based flow cytometry (reference value: 1.89 to 3.49%); format: functional
AGS [12] = assay: Induction of apoptosis in human AGS cells assessed as necrotic cells at 1 uM measured after 48 hrs FITC-A/PE-A staining based flow cytometry (reference value: 1.35 to 2.69%); format: functional
AGS [13] = assay: Induction of apoptosis in human AGS cells assessed as early apoptotic cells at 0.5 uM measured after 48 hrs FITC-A/PE-A staining based flow cytometry (reference value: 1.77 to 2.91%); format: functional
MGC-803 [14] = assay: Induction of apoptosis in human MGC803 cells assessed as early apoptotic cells at 1 uM measured after 48 hrs FITC-A/PE-A staining based flow cytometry (reference value: 0.59 to 3.54%); format: functional
AGS [15] = assay: Induction of apoptosis in human AGS cells assessed as viable cells at 0.2 uM measured after 48 hrs FITC-A/PE-A staining based flow cytometry (reference value: 92.05 to 93.85%); format: functional; conditions: read-out: Activity
AGS [16] = assay: Induction of apoptosis in human AGS cells assessed as viable cells at 1 uM measured after 48 hrs FITC-A/PE-A staining based flow cytometry (reference value: 92.05 to 93.85%); format: functional; conditions: read-out: Activity
MGC-803 [17] = assay: Induction of apoptosis in human MGC803 cells assessed as late apoptotic cells at 0.5 uM measured after 48 hrs FITC-A/PE-A staining based flow cytometry (reference value: 0.9 to 2.18%); format: functional
MGC-803 [18] = assay: Induction of apoptosis in human MGC803 cells assessed as early apoptotic cells at 5 uM measured after 48 hrs FITC-A/PE-A staining based flow cytometry (reference value: 0.59 to 3.54%); format: functional
AGS [19] = assay: Induction of apoptosis in human AGS cells assessed as early apoptotic cells at 5 uM measured after 48 hrs FITC-A/PE-A staining based flow cytometry (reference value: 1.77 to 2.91%); format: functional
AGS [20] = assay: Induction of apoptosis in human AGS cells assessed as viable cells at 0.5 uM measured after 48 hrs FITC-A/PE-A staining based flow cytometry (reference value: 92.05 to 93.85%); format: functional; conditions: read-out: Activity
MGC-803 [21] = assay: Induction of apoptosis in human MGC803 cells assessed as early apoptotic cells at 0.5 uM measured after 48 hrs FITC-A/PE-A staining based flow cytometry (reference value: 0.59 to 3.54%); format: functional
AGS [22] = assay: Induction of apoptosis in human AGS cells assessed as late apoptotic cells at 5 uM measured after 48 hrs FITC-A/PE-A staining based flow cytometry (reference value: 1.89 to 3.49%); format: functional
AGS [23] = assay: Induction of apoptosis in human AGS cells assessed as necrotic cells at 0.2 uM measured after 48 hrs FITC-A/PE-A staining based flow cytometry (reference value: 1.35 to 2.69%); format: functional
AGS [24] = assay: Induction of apoptosis in human AGS cells assessed as late apoptotic cells at 0.2 uM measured after 48 hrs FITC-A/PE-A staining based flow cytometry (reference value: 1.89 to 3.49%); format: functional
MGC-803 [25] = assay: Induction of apoptosis in human MGC803 cells assessed as late apoptotic cells at 0.2 uM measured after 48 hrs FITC-A/PE-A staining based flow cytometry (reference value: 0.9 to 2.18%); format: functional
AGS [26] = assay: Induction of apoptosis in human AGS cells assessed as late apoptotic cells at 0.5 uM measured after 48 hrs FITC-A/PE-A staining based flow cytometry (reference value: 1.89 to 3.49%); format: functional
MGC-803 [27] = assay: Induction of apoptosis in human MGC803 cells assessed as viable cells at 5 uM measured after 48 hrs FITC-A/PE-A staining based flow cytometry (reference value: 94.89 to 96.41%); format: functional; conditions: MGC-803, 48 h, read-out: Activity
MGC-803 [28] = assay: Cytotoxicity against human MGC803 cells assessed as reduction in cell viability measured after 72 hrs by CCK8 assay; format: functional, cell-based; conditions: MGC-803, 72 h; outline: as §1
AGS [29] = assay: Induction of apoptosis in human AGS cells assessed as early apoptotic cells at 0.2 uM measured after 48 hrs FITC-A/PE-A staining based flow cytometry (reference value: 1.77 to 2.91%); format: functional
AGS [30] = assay: Induction of apoptosis in human AGS cells assessed as necrotic cells at 5 uM measured after 48 hrs FITC-A/PE-A staining based flow cytometry (reference value: 1.35 to 2.69%); format: functional
MGC-803 [31] = assay: Induction of apoptosis in human MGC803 cells assessed as necrotic cells at 0.5 uM measured after 48 hrs FITC-A/PE-A staining based flow cytometry (reference value: 0.9 to 2.18%); format: functional
MGC-803 [32] = assay: Induction of apoptosis in human MGC803 cells assessed as necrotic cells at 1 uM measured after 48 hrs FITC-A/PE-A staining based flow cytometry (reference value: 0.9 to 2.18%); format: functional
AGS [33] = assay: Induction of apoptosis in human AGS cells assessed as early apoptotic cells at 1 uM measured after 48 hrs FITC-A/PE-A staining based flow cytometry (reference value: 1.77 to 2.91%); format: functional
MGC-803 [34] = assay: Induction of apoptosis in human MGC803 cells assessed as necrotic cells at 5 uM measured after 48 hrs FITC-A/PE-A staining based flow cytometry (reference value: 0.9 to 2.18%); format: functional
AGS [35] = assay: Induction of apoptosis in human AGS cells assessed as necrotic cells at 0.5 uM measured after 48 hrs FITC-A/PE-A staining based flow cytometry (reference value: 1.35 to 2.69%); format: functional
MGC-803 [36] = assay: Induction of apoptosis in human MGC803 cells measured after 48 hrs FITC-A/PE-A staining based flow cytometry; format: functional, cell-based

Work on `CC[C@H](C)/C=C/C1=CC2=C(Cl)C(=O)[C@@]3(C)OC(=O)C(C(=O)[C@H](C)[C@@H](C)O)=C3C2=CN1C/C=C(\C)CCC=C(C)C` yielded a viability at 1 µM (MGC-803 [1]) of 85%, a viability at 5 µM (AGS [2]) of 9.55% and an Activity (MGC-803 [3]) of 0.7%. For the same molecule, the viability at 0.2 µM (MGC-803 [4]) was 96.1%, the IC50 (AGS [5]) was 0.12 µM and the Activity (MGC-803 [6]) was 91.5%. The viability at 0.5 µM (MGC-803 [7]) was 96.1%, the Activity (MGC-803 [8]) was 6.91% and the Activity (AGS [9]) was “Dose-dependent effect”. The Activity (MGC-803 [10]) was 2.79%, the Activity (AGS [11]) was 23.07% and the Activity (AGS [12]) was 5.05%. For the same molecule, the Activity (AGS [13]) was 3.49%, the Activity (MGC-803 [14]) was 1.33% and the viability at 0.2 µM (AGS [15]) was 89.6%. The viability at 1 µM (AGS [16]) was 53.3%, the Activity (MGC-803 [17]) was 0.63% and the Activity (MGC-803 [18]) was 0.25%. For the same molecule, the Activity (AGS [19]) was 2.33%, the viability at 0.5 µM (AGS [20]) was 88.1% and the Activity (MGC-803 [21]) was 2.55%. For the same molecule, the Activity (AGS [22]) was 86.44%, the Activity (AGS [23]) was 2.94% and the Activity (AGS [24]) was 4.34%. It also gave an Activity (MGC-803 [25]) of 0.41%, an Activity (AGS [26]) of 5.54% and a viability at 5 µM (MGC-803 [27]) of 6.51%. The IC50 (MGC-803 [28]) was 0.78 µM, the Activity (AGS [29]) was 3.16% and the Activity (AGS [30]) was 1.67%. The Activity (MGC-803 [31]) was 0.73%, the Activity (MGC-803 [32]) was 6.78% and the Activity (AGS [33]) was 18.59%. For the same molecule, the Activity (MGC-803 [34]) was 1.74%, the Activity (AGS [35]) was 2.92% and the Activity (MGC-803 [36]) was “Dose-dependent effect”.

Molecule `CC[C@H](C)/C=C/C1=CC2=C(Cl)C(=O)[C@@]3(C)OC(=O)C(C(=O)[C@@H](C)[C@@H](C)O)=C3C2=CN1CC=C(C)C` has an IC50 (AGS [5]) of 2.9 µM and an IC50 (MGC-803 [28]) of 3 µM.

In the case of `C/C=C(\C)C(=O)C1=C2C3=COC(/C=C/[C@@H](C)CC)=CC3=C(Cl)C(=O)[C@@]2(C)OC1=O` [CHAETOVIRIDIN E], the IC50 (AGS [5]) is reported as greater than 10 µM and the IC50 (MGC-803 [28]) is reported as greater than 10 µM.

With `CCC(=O)C1=C2C3=CN(C/C=C(\C)CCC=C(C)C)C(/C=C/[C@@H](C)CC)=CC3=C(Cl)C(=O)[C@@]2(C)OC1=O` the IC50 (AGS [5]) was 1.2 µM and the IC50 (MGC-803 [28]) was 2.2 µM.

Molecule `CC(=O)O[C@H]1C(=O)[C@@]2(C)[C@H]([C@H](OC(=O)c3ccccc3)[C@]3(O)C[C@H](OC(=O)[C@H](O)[C@@H](NC(=O)c4ccccc4)c4ccccc4)C(C)=C1C3(C)C)[C@]1(OC(C)=O)CO[C@@H]1C[C@@H]2O` [PACLITAXEL] has an IC50 (MGC-803 [28]) of 3.8 µM.

Work on `CC[C@H](C)/C=C/C1=CC2=C(Cl)C(=O)[C@@]3(C)OC(=O)C(C(=O)[C@H](C)[C@@H](C)O)=C3C2=CN1CC=C(C)C` yielded an IC50 (AGS [5]) of 6.5 µM and an IC50 (MGC-803 [28]) of 2.7 µM.
